Converted amounts (≈) assume the structure as drawn.
Columns and labels:
Staphylococcus aureus = assay: Antibacterial activity against Staphylococcus aureus ATCC 6538 after 24 hrs by broth dilution assay; assay type: functional; details: Staphylococcus aureus, ATCC 6538, 24 h; read-out: MIC
[1] = system: Staphylococcus epidermidis; assay: Antibacterial activity against Staphylococcus epidermidis ATCC 14990 after 24 hrs by broth dilution assay; assay type: functional; details: Staphylococcus epidermidis, ATCC 14990, 24 h; read-out: MIC
Procedure, shortened: (§1)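 Microdilution in nutrient broth at 37 °C, about (1-5) × 10^5 cfu/mL inoculum, compounds in DMSO (≤1% v/v, matched DMSO controls), in triplicate. Growth followed by OD550. Wells without visible growth after 24 h on a rotary shaker were subcultured in duplicate onto nutrient agar and colonies counted after overnight incubation. MIC is the lowest concentration inhibiting growth at 24 h.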

Bacillus subtilis = assay: Antibacterial activity against Bacillus subtilis ATCC 6051 after 24 hrs by broth dilution assay; assay type: functional; details: Bacillus subtilis, ATCC 6051, 24 h; read-out: MIC
Bacillus cereus = assay: Antibacterial activity against Bacillus cereus ATCC 21772 after 24 hrs by broth dilution assay; assay type: functional; details: Bacillus cereus, ATCC 21772, 24 h
Candida albicans = assay: Antibacterial activity against Candida albicans CECT 170 after 24 hrs by broth dilution assay; assay type: functional; details: CECT 1039, 24 h, in the assay text read “CECT 1039” for “CECT 170”
Procedure, shortened: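 Yeast grown in Sabouraud liquid medium at 37 °C. Microdilution in triplicate, about (1-5) × 10^5 cfu/mL, DMSO ≤1% v/v with matched controls. OD550 followed. Clear wells at 24 h were plated in duplicate on Sabouraud agar and counted after overnight incubation. MIC is the lowest concentration inhibiting growth.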

Enterococcus faecalis = assay: Antibacterial activity against Enterococcus faecalis ATCC 29212 after 24 hrs by broth dilution assay; assay type: functional; details: ATCC 29212, 24 h
Procedure, shortened: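 Microdilution in brain heart infusion broth, shaken at 37 °C, about (1-5) × 10^5 cfu/mL start, DMSO ≤1% v/v with matched controls, in triplicate. OD550 read. Clear wells at 24 h were subcultured in duplicate onto brain heart infusion agar and counted after overnight incubation. MIC is the lowest concentration giving growth inhibition.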

Escherichia coli = assay: Antibacterial activity against Escherichia coli ATCC 9637 after 24 hrs by broth dilution assay; assay type: functional; details: ATCC 9637, 24 h; procedure, shortened: as §1
Proteus mirabilis = assay: Antibacterial activity against Proteus mirabilis CECT 170 after 24 hrs by broth dilution assay; assay type: functional; details: CECT 170, 24 h; procedure, shortened: as §1
Pseudomonas aeruginosa = assay: Antibacterial activity against Pseudomonas aeruginosa AK958 after 24 hrs by broth dilution assay; assay type: functional; details: AK958, 24 h; procedure, shortened: as §1
Salmonella = assay: Antibacterial activity against Salmonella CECT 4569 after 24 hrs by broth dilution assay; assay type: functional; details: CECT 4569, 24 h; procedure, shortened: as §1
HeLa [2] = assay: Cytotoxicity against human HeLa cells at lag phase of growth after 48 hrs by MTT assay; assay type: functional, cell-based
Procedure, shortened: (§2)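 Monolayers grown in DMEM with 5% fetal calf serum and penicillin-streptomycin at 37 °C, 5% CO2. 2×10^4 cells/well in lag or log phase were exposed for 48 h to a concentration series of compounds predissolved in DMSO. MTT formazan was dissolved in DMSO and read at 550 nm. IC50 taken from the curve; three independent experiments.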

HeLa [3] = assay: Cytotoxicity against human HeLa cells at exponential phase of growth after 48 hrs by MTT assay; assay type: functional, cell-based; procedure, shortened: as §2
A549 [4] = assay: Cytotoxicity against human A549 cells at lag phase of growth after 48 hrs by MTT assay; assay type: functional, cell-based; procedure, shortened: as §2
A549 [5] = assay: Cytotoxicity against human A549 cells at exponential phase of growth after 48 hrs by MTT assay; assay type: functional, cell-based; procedure, shortened: as §2
MCF7 [6] = assay: Cytotoxicity against human MCF7 cells at lag phase of growth after 48 hrs by MTT assay; assay type: functional, cell-based; procedure, shortened: as §2
MCF7 [7] = assay: Cytotoxicity against human […] cells at exponential phase of growth after 48 hrs by MTT assay; assay type: functional, cell-based; procedure, shortened: as §2
Vero [8] = assay: Cytotoxicity against african green monkey Vero cells at lag phase of growth after 48 hrs by MTT assay; assay type: cell-based, Chlorocebus sabaeus; procedure, shortened: as §2
Vero [9] = assay: Cytotoxicity against african green monkey Vero cells at exponential phase of growth after 48 hrs by MTT assay; assay type: cell-based, Chlorocebus sabaeus; procedure, shortened: as §2
[10] = system: Mycolicibacterium smegmatis; assay: Antibacterial activity against Mycobacterium smegmatis ATCC 19420 after 48 hrs by broth dilution assay; assay type: functional; details: ATCC 19420, 48 h
Procedure, shortened: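 Brain heart infusion broth with 0.06% Tween 80, 37 °C on a rotary shaker, inoculum about (1-5) × 10^5 cfu/mL, DMSO ≤1% v/v with matched controls, in triplicate. OD550 monitored.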

HEp-2 [11] = assay: Cytotoxicity against human Hep2 cells at lag phase of growth after 48 hrs by MTT assay; assay type: functional, cell-based; procedure, shortened: as §2
HEp-2 [12] = assay: Cytotoxicity against human Hep2 cells at exponential phase of growth after 48 hrs by MTT assay; assay type: functional, cell-based; procedure, shortened: as §2
[13] = Homo sapiens, HeLa, 48 h, read-out: IC50
[14] = Homo sapiens, A549, 48 h, read-out: IC50
[15] = Homo sapiens, MCF7, 48 h, read-out: IC50
[16] = Chlorocebus sabaeus, Vero, 48 h, read-out: IC50
[17] = Homo sapiens, HEp-2, 48 h, read-out: IC50

MIC (Staphylococcus aureus) [µg/mL] | MIC [1] [µg/mL] | MIC (Bacillus subtilis) [µg/mL] | MIC (Bacillus cereus) [µg/mL] | MIC (Candida albicans) [µg/mL] | MIC (Enterococcus faecalis) [µg/mL] | MIC (Escherichia coli) [µg/mL] | MIC (Proteus mirabilis) [µg/mL] | MIC (Pseudomonas aeruginosa) [µg/mL] | MIC (Salmonella) [µg/mL] | MIC [10] [µg/mL] | Structure (SMILES) | IC50 (HeLa [2]; [13]) [µM] | IC50 (HeLa [3]; [13]) [µM] | IC50 (A549 [4]; [14]) [µM] | IC50 (A549 [5]; [14]) [µM] | IC50 (MCF7 [6]; [15]) [µM] | IC50 (MCF7 [7]; [15]) [µM] | IC50 (Vero [8]; [16]) [µM] | IC50 (Vero [9]; [16]) [µM] | also measured
20 (≈ 57.7 µM) | 10 (≈ 28.9 µM) | 10 (≈ 28.9 µM) | 20 (≈ 57.7 µM) | > 40 | > 40 | > 40 | > 40 | > 40 | > 40 |  | CC(C)c1cc2c(c(O)c1O)[C@@]13CCCC(C)(C)[C@@H]1[C@H](OC3=O)[C@H]2O [ROSMANOL] | 20.2 | 51.4 | 43.4 | 27.7 | 17.1 | 15.3 | 19.9 | 36.4 | 
25 (≈ 75.7 µM) | 5 (≈ 15.1 µM) | 4 (≈ 12.1 µM) | 5 (≈ 15.1 µM) | 20 (≈ 60.5 µM) | > 40 | > 40 | > 40 | > 40 | > 40 | > 40 | CC(C)c1cc2c(c(O)c1O)[C@@]13CCCC(C)(C)[C@@H]1C[C@@H]2OC3=O [CARNOSOL] | 43.9 | > 60 | > 60 | 47 | 40.9 | 44.5 | > 60 | 51.5 | 
> 40 | 20 (≈ 55.5 µM) | > 40 | 20 (≈ 55.5 µM) | > 40 | > 40 | > 40 | > 40 | > 40 | > 40 | > 40 | CO[C@H]1c2cc(C(C)C)c(O)c(O)c2[C@@]23CCCC(C)(C)[C@@H]2[C@@H]1OC3=O | 42.2 | > 60 | 42.5 | > 60 | 37.5 | 55.6 | 42.2 | 47.2 | 
> 40 | 20 (≈ 55.5 µM) | 20 (≈ 55.5 µM) | 20 (≈ 55.5 µM) | > 40 | > 40 | > 40 | > 40 | > 40 | > 40 | > 40 | CO[C@@H]1c2cc(C(C)C)c(O)c(O)c2[C@@]23CCCC(C)(C)[C@@H]2[C@@H]1OC3=O | 40.8 | > 60 | 35.6 | 50.8 | 23.3 | 41.1 | 36.7 | 33.9 | 
40 (≈ 115 µM) | 20 (≈ 57.7 µM) | 30 (≈ 86.6 µM) | 20 (≈ 57.7 µM) | > 40 | > 40 | > 40 | > 40 | > 40 | > 40 | > 40 | CC(C)c1cc2c(c(O)c1O)[C@@]13CCCC(C)(C)[C@@H]1[C@@H](O)[C@@H]2OC3=O [ISOROSMANOL] | > 60 | > 60 | > 60 | 46 | 54.3 | 36.1 | > 60 | > 60 | 
> 40 | > 40 | 20 (≈ 45.8 µM) | 10 (≈ 22.9 µM) | > 40 | > 40 | > 40 | > 40 | > 40 | > 40 | > 40 | CC(C)c1cc2c(c(O)c1O)[C@@]13CCCC(C)(C)[C@@H]1[C@H](OC3=O)[C@@H]2OCc1ccccc1 |  |  |  |  |  |  |  |  | IC50 (HeLa [2]; hela): Not Active; IC50 (HeLa [3]; hela): Not Active; IC50 (HEp-2 [11]; hep-2): Not Active; IC50 (HEp-2 [12]; hep-2): Not Active; IC50 (A549 [4]; a549): Not Active; IC50 (A549 [5]; a549): Not Active; IC50 (MCF7 [6]; mcf7): Not Active; IC50 (MCF7 [7]; mcf7): Not Active; IC50 (Vero [8]; vero): Not Active; IC50 (Vero [9]; vero): Not Active
20 (≈ 58.1 µM) | 40 (≈ 116 µM) | 8 (≈ 23.2 µM) | 10 (≈ 29 µM) | > 40 | > 40 | > 40 | > 40 | > 40 | > 40 | > 40 | CC(C)C1=CC2=C(C(=O)C1=O)[C@@]13CCCC(C)(C)[C@@H]1[C@H](OC3=O)[C@H]2O [ROSMAQUINONE] | > 60 | > 60 | > 60 | 28.8 | 39.5 | > 60 | > 60 | > 60 | 
20 (≈ 60.9 µM) | 40 (≈ 122 µM) | 10 (≈ 30.4 µM) | 10 (≈ 30.4 µM) | > 40 | > 40 | > 40 | > 40 | > 40 | > 40 | > 40 | CC(C)C1=CC2=C[C@H]3OC(=O)[C@@]4(CCCC(C)(C)[C@H]34)C2=C(O)C1=O [SAGEQUINONE METHIDE A] | 14 | 9.5 | > 60 | 26.5 | 46 | 26.8 | > 60 | > 60 | IC50 (HEp-2 [11]; [17]): 32 µM; IC50 (HEp-2 [12]; [17]): 19.2 µM
40 (≈ 112 µM) | > 40 | 20 (≈ 55.8 µM) | 20 (≈ 55.8 µM) | > 40 | > 40 | > 40 | > 40 | > 40 | > 40 | > 40 | CO[C@H]1C2=C(C(=O)C(=O)C(C(C)C)=C2)[C@@]23CCCC(C)(C)[C@@H]2[C@@H]1OC3=O [ROSMAQUINONE B] | 36 | 33.8 | > 60 | 25.4 | 43.3 | 22.1 | > 60 | > 60 | IC50 (HEp-2 [11]; [17]): 42.5 µM; IC50 (HEp-2 [12]; [17]): > 60 µM

Reference: ChEMBL document CHEMBL1154249, “Semisynthesis and biological evaluation of abietane-type diterpenes. Revision of the structure of rosmaquinone” (J Nat Prod, 2009)
